Shown are actives, neighbours in structure and some others; about 4.5% of the full set was active somewhere.
TAAR1 antag: antagonists of human TAAR1. inhibition, % at 3 µM. actives 1.5% (n = 360,000). CHO RD-HGA16 TAAR1, Fluo-8 calcium fluorescence, antagonist. Q96RJ0;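 active = inhibition above a per-plate cutoff, the mean inhibition of test compounds on that plate plus 3 SD, cut at about 49% in these data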
Target sequence (Q96RJ0 whole entry, looked up): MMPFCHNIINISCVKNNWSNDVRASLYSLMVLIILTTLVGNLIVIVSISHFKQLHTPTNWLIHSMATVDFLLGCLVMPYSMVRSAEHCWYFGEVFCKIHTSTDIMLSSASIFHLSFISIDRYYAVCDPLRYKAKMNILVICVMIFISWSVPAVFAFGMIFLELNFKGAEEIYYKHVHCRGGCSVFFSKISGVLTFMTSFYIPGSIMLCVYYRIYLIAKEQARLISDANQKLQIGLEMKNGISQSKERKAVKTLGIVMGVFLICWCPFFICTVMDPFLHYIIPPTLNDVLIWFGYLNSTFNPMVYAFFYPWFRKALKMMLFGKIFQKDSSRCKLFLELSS
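Material: RD-HGA16 CHO cells with stable hTAAR1 and Gα16; Dosing: single nominal final test compound concentration of 3 µM; Schedule: seeding 17-24 h prior, 75-min 37 °C, 30-min RT dye loading; Detection: kinetic Fluo-8 calcium fluorescence measurement; Measure: % inhibition from peak post-agonist over basal fluorescence ratio; Benchmarks: vehicle and agonist controls.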
CHO parental Ca: counter-screen: ATP calcium response change in parental CHO cells | inhibition, % at 5.6 µM | AID 463079 | actives 0.63% (n = 330,000) | parental CHO-K1, ATP-induced calcium, Fluo-8 fluorescence;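 active = inhibition above that plate's mean sample inhibition plus 3 SD, cut at about 26% in these data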
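Test system: untransfected parental CHO cell line. Compound: one dose, 5.6 µM nominal. Detection: intracellular calcium via Fluo-8 no-wash fluorescent dye. Measure: % inhibition. Benchmarks: ATP-challenged DMSO wells low, unchallenged DMSO wells high.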
OX1R antag-1: human HCRTR1 antagonism. AID 434989. CHO/OX1R cells, Fluo-8 calcium fluorescence, orexin A. actives 0.43% (n = 330,000). inhibition, % at 5 µM;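 active = inhibition above its plate's threshold, mean inhibition of all tested compounds on the plate plus 3 SD, cut at about 37% in these data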
GPR7 antag: blocks human GPR7 receptor signaling. actives 1.1% (n = 290,000). inhibition, % at 4.4 µM. AID 1861. P48145. GPR7-expressing cells, fluorescence antagonist assay; in the data active = inhibition above about 16%, passing the limit was not always enough;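 also: cells stimulated with the agonist NPW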
Target sequence (P48145 whole entry, looked up): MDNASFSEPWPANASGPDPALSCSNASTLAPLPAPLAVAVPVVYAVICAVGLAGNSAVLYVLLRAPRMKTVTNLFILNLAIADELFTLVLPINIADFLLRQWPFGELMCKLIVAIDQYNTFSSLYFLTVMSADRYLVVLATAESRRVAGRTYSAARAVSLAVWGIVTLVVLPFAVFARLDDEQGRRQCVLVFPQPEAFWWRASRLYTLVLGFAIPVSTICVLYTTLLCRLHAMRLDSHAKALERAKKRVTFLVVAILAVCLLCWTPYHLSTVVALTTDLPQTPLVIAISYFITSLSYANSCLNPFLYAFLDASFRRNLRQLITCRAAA
TAAR1 agonist: human TAAR1 agonism; AID 624467; CHO RD-HGA16 TAAR1, Fluo-8 calcium fluorescence; vehicle wells 0%, saturating PEA agonist 100%; actives 0.99% (n = 360,000); Q96RJ0; activation, % at 3 µM;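 active = activation above the mean activation of all test compounds in the run plus 3 SD, cut at about 38% in these data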
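System: CHO-derived RD-HGA16 cells with stable Gα16 and human TAAR1. Times: 17-24 h plating, Fluo-8 75 min 37 °C, 30 min RT. Measured by: calcium-sensitive Fluo-8 signal, excitation 470-495, emission 515-575 nm. Read-out basis: % activation relative to PEA EC100 response. Control set: DMSO and PEA EC100. Repeats: no replicates (n 1).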
OX1R antag-2: OX1R (human) antagonism. OX1R-expressing cells, FRET antagonist read-out. inhibition, % at 6.6 µM. AID 485270. O43613. actives 1.8% (n = 330,000); in the data active = inhibition mostly above about 38%, no sharp cut-off; inactive = mostly below about 40%
GPR7 antag cf: confirmation of human GPR7 antagonists; shares compounds with GPR7 antag; GPR7-expressing cells, calcium fluorescence antagonist mode; inhibition, % at 4.4 µM; actives 52% (n = 2,400); AID 1952; in the data active = inhibition above about 24%;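 also: stimulated with the GPR7 agonist NPW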
MCHR1 antagonist: antagonizes human MCHR1, a GPR7 antagonist counter-screen; shares compounds with GPR7 antag; AID 2148; actives 62% (n = 2,400); MCHR1-expressing cells, fluorescence antagonist assay; inhibition, % at 4.4 µM; in the data active = inhibition above about 22%
Each line names hits and unclear results; the compound was inactive in the other large screens (follow-up assays come after a bar, where shown); ! = not confirmed by another sample.

CC1=C(C(=O)N(C(C)C)C(C)C)CC(CC(=O)NCc2ccco2)C(=O)N1CCCN1CCCC1=O (configuration not stated)	none (no result: CHO parental Ca, OX1R antag-1, GPR7 antag, OX1R antag-2)
Cc1ccc(S(=O)(=O)N(C)CC(=O)Nc2cc(C)ccn2)cc1	none (no result: GPR7 antag)
Cc1cc(C)n(-c2nc(Nc3ccccc3)nc(-n3nc(C)cc3C)n2)n1	none
C#CCOCCOCCOCCNc1nc(N2CCOCC2)nc(N2CCN(C(=O)Cn3cc(CCCCN)nn3)CC2)n1	none (no result: CHO parental Ca, OX1R antag-1, GPR7 antag, OX1R antag-2)
CC(/C=C1\SC(=O)N(CCCC(=O)O)C1=O)=C\c1ccccc1	none
CC(C)(C)c1cc(CN2CCCCC2)cc(C(C)(C)C)c1O	GPR7 antag 22.8 | GPR7 antag cf inactive | MCHR1 antagonist 29.4
COc1ccc2c(Cl)c(C(=O)N/N=C3\CCCC(=O)C3)sc2c1	GPR7 antag 24 | GPR7 antag cf inactive | MCHR1 antagonist 28
CCCC(=O)N1CCCC1(C)C(=O)NCCc1ccccn1 (configuration not stated)	none (no result: CHO parental Ca, OX1R antag-1, GPR7 antag, OX1R antag-2)
Cc1ccc(N/C(N)=N/c2nc(C)cc(C)n2)cc1	GPR7 antag 75.1 | GPR7 antag cf 64.4 | MCHR1 antagonist 73.4
Cc1cccnc1Nc1nc(-c2ccc(O)c(O)c2)cs1	none
COc1ccc(/C=C2/SC(=O)N(CCC(=O)Nc3ccc(C)cc3)C2=O)cc1OC	none
CNC[C@@H](Cc1ccccc1)NC[C@@H](CC1CCCCC1)NCCCc1ccccc1	GPR7 antag 65 | GPR7 antag cf 82 | MCHR1 antagonist 93
CCC(c1nnnn1CCc1ccccc1)N1CCN(C(=O)c2ccco2)CC1 (configuration not stated)	GPR7 antag 21 | GPR7 antag cf inactive | MCHR1 antagonist inactive
COc1ccc(CCn2cnn3c(=O)c4ccccc4nc3c2=O)cc1OC	none (no result: CHO parental Ca, OX1R antag-1, GPR7 antag, OX1R antag-2)
CCC(=O)N1CCN(c2ccccc2NC(=O)COc2cc(C)ccc2C(C)C)CC1	GPR7 antag 34 | GPR7 antag cf 27 | MCHR1 antagonist 51
CC(C)(C)OC(=O)N1CCC[C@@H]1C(=O)N1CCC[C@H]1C(=O)NCc1ccccc1	none (no result: CHO parental Ca, OX1R antag-1, GPR7 antag, OX1R antag-2)
CCc1ccc(CN(C)C(=O)c2cc(COc3cccc4cnccc34)on2)cc1	TAAR1 antag 51, CHO parental Ca 67, OX1R antag-1 51, GPR7 antag 38 | GPR7 antag cf inactive | MCHR1 antagonist 46
Cc1ccc(CCNC(=O)C2CC(=O)N(C3CCCCC3)C2)cc1 (configuration not stated)	GPR7 antag 28 | GPR7 antag cf inactive | MCHR1 antagonist inactive
CN[C@H]1CC[C@@H](c2ccc(Cl)c(Cl)c2)c2ccccc21	TAAR1 antag 51!, GPR7 antag 35!, TAAR1 agonist 52 | GPR7 antag cf 51 | MCHR1 antagonist 49
CCOC(=O)[C@]12CCC=C1N(Cc1ccccc1)C(=O)[C@H](CC(=O)NCc1ccccc1)C2	none (no result: CHO parental Ca, OX1R antag-1, GPR7 antag, OX1R antag-2)
O=[N+]([O-])c1ccc(NC(=S)NCCc2ccc(F)cc2)cc1	CHO parental Ca 34, OX1R antag-1 48, GPR7 antag 33, OX1R antag-2 65 | GPR7 antag cf 75 | MCHR1 antagonist 67
COc1ccc(/C=N/Nc2nc(-c3ccc(C)cc3)c(NC(C)=O)s2)cc1OC	none
O=C(COC(=O)c1cc([N+](=O)[O-])ccc1N1CCOCC1)NCc1ccc(Cl)cc1Cl	GPR7 antag 24 | GPR7 antag cf 35 | MCHR1 antagonist 36
CN(C(=O)CN1C(=O)C2C3CC(C(Br)C3Br)C2C1=O)C1CCCCC1 (configuration not stated)	GPR7 antag 23 | GPR7 antag cf 39 | MCHR1 antagonist inactive
O=C(OC1C2CCC1C1CN(CCc3ccccc3)CC12)c1ccccc1 (configuration not stated)	GPR7 antag 42.4 | GPR7 antag cf 42.1 | MCHR1 antagonist 23.7
Cc1ccc(S(=O)(=O)NCc2ccc(/C=C(/C#N)C(=O)NCc3ccccc3)o2)cc1	GPR7 antag 24 | GPR7 antag cf 50 | MCHR1 antagonist 58
COc1ccc(N2CCN(c3oc(COc4ccc(Cl)cc4)nc3C#N)CC2)cc1	GPR7 antag 39 | GPR7 antag cf 40 | MCHR1 antagonist 33
Cc1ccc(Cl)cc1N1CCN(C(=O)C2CCC(=O)N(C3CCCCCC3)C2)CC1 (configuration not stated)	GPR7 antag 26 | GPR7 antag cf 37 | MCHR1 antagonist 55
CCC(C)c1ccc(NC(=O)NCCN2CCCCC2)cc1 (configuration not stated)	GPR7 antag 31.9 | GPR7 antag cf inactive | MCHR1 antagonist inactive
O=C(O)c1ccc2c(c1Nc1ccccc1)C(=O)c1ccccc1C2=O	none
O=C(c1ccccc1)N(Cc1cccc(Br)c1)C1CCS(=O)(=O)C1 (configuration not stated)	GPR7 antag 35.1 | GPR7 antag cf inactive | MCHR1 antagonist inactive
COC(=O)[C@@H](NC(=O)c1ccc2c(c1)S(=O)(=O)c1ccccc1C2=O)C(C)C	GPR7 antag 22, OX1R antag-2 73 | GPR7 antag cf inactive | MCHR1 antagonist inactive
O=C(COC(=O)c1ccc2c(c1)C(=O)N(Cc1ccco1)C2=O)NCC(F)(F)F	none
O=C(Cc1ccccc1)Nc1ccc(N2CCOCC2)cc1	none
C[C@H]1CN([C@@H](C)CO)C(=O)CCCn2cc(nn2)CO[C@@H]1CN(C)C(=O)Nc1ccccc1F	none (no result: CHO parental Ca, OX1R antag-1, GPR7 antag, OX1R antag-2)
CS(=O)(=O)N1CCCCC1c1cc(C(=O)Nc2ccccc2Cl)no1 (configuration not stated)	none (no result: CHO parental Ca, OX1R antag-1, GPR7 antag, OX1R antag-2)
CCc1ccc2[nH]c(=O)c(CN(Cc3ccccc3OC)Cc3nnnn3Cc3ccco3)cc2c1	none
CCCCCCN1C=CC(=C/C=C(\C#N)C(=O)OCC)C=C1	TAAR1 antag 59.7, CHO parental Ca 73.8, OX1R antag-1 99.2, GPR7 antag 29.6, TAAR1 agonist 113.7 | GPR7 antag cf 46.5 | MCHR1 antagonist 63.7
Cc1ccc(Oc2c(F)c(F)nc(N3CCCC3)c2F)cc1	none
COc1ccc(N2CCN(c3oc(COc4ccc(Cl)cc4Cl)nc3C#N)CC2)cc1	GPR7 antag 41 | GPR7 antag cf 54 | MCHR1 antagonist 35
O=C(/C=C(\Nc1cccc(OC(F)F)c1)c1ccccc1)c1ccccc1	none (no result: CHO parental Ca, OX1R antag-1, GPR7 antag, OX1R antag-2)
O=C(O)C1CCCCN1S(=O)(=O)c1cccc2nsnc12 (configuration not stated)	none (no result: TAAR1 antag, TAAR1 agonist)
COc1ccc(NS(=O)(=O)c2cccc(C(=O)O)c2)cc1S(=O)(=O)N1CCCCC1	none (no result: GPR7 antag)
O=C(OCc1cn([C@H]2CN(C(=O)c3cccs3)[C@@H](c3ccc(Cl)cc3)C[C@@H]2O)nn1)c1ccccc1	none (no result: CHO parental Ca, OX1R antag-1, GPR7 antag, OX1R antag-2)
CC(C)(C)c1cc(C(=O)Nc2ccc(F)cc2)n(Cc2ccc(F)cc2)n1	TAAR1 antag 65, GPR7 antag 23 | GPR7 antag cf inactive | MCHR1 antagonist 56
CN(CC(=O)Nc1ccc(Cl)c(C(F)(F)F)c1)C(=O)c1cc(=O)[nH]c2ccccc12	none (no result: GPR7 antag)
CCOC(=O)C1CCN(S(=O)(=O)c2ccc(CC)cc2)CC1	GPR7 antag 21.1 | GPR7 antag cf inactive | MCHR1 antagonist 24.8
